Laboratory results from ChEMBL document CHEMBL3808293, “Antiproliferative activity and apoptosis inducing effects of nitric oxide donating derivatives of evodiamine” (Bioorg Med Chem, 2016).
The source made the active and inactive calls. The rule behind the calls is not given here.

Columns and labels:
[1] = Antiproliferative activity against human Bel7402 cells after 72 hrs by MTT assay; type: functional, cell-based; conditions: Bel-7402, 72 h
Summary of the method: (§1)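 Cells pre-incubated 24 h at 37 °C, 5% CO2, then exposed to compounds for 72 h. MTT (5 mg/mL solution) added for a further 4 h, formazan dissolved in DMSO, OD read at 570 nm. Negative reference 0.1% DMSO; evodiamine and 5-Fu as positive references. IC50 is the concentration inhibiting 50% of growth; mean ± SD of three independent experiments.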

[2] = Antiproliferative activity against human BGC823 cells after 72 hrs by MTT assay; type: functional, cell-based; conditions: BGC-823, 72 h; summary of the method: as §1
[3] = test system: BGC-823; test: Induction of NO release in human BGC823 cells at 100 uM incubated for 1 hr by Griess assay; type: functional
Summary of the method: (§2)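 Cells exposed to 100 μM compound; the methods give 150 min, the results text 1 h. Cell lysates mixed with Griess reagent 10 min at 37 °C, absorbance read at 540 nm. Nitrite quantified against a sodium nitrite standard curve; 0.4% DMSO-treated cells gave background. Mean ± SD of three independent experiments.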

[4] = Antiproliferative activity against human L02 cells after 72 hrs by MTT assay; type: cell-based; conditions: L02, 72 h; summary of the method: as §1
[5] = test system: L02; test: Induction of NO release in human L02 cells at 100 uM incubated for 1 hr by Griess assay; type: functional; summary of the method: as §2
[6] = test system: Bel-7402; test: Induction of NO release in human Bel7402 cells at 100 uM incubated for 1 hr by Griess assay; type: functional; summary of the method: as §2
[7] = test system: A549; test: Antiproliferative activity against human A549 cells after 72 hrs by MTT assay; type: functional, cell-based; conditions: A549, 72 h; summary of the method: as §1
[8] = Induction of apoptosis in human Bel7402 cells assessed as upregulation of FAS protein expression at 1 to 3 uM after 72 hrs by Western blot analysis; type: functional, cell-based; conditions: Bel-7402
Summary of the method: (§3)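 Bel-7402 cells exposed to different doses for 72 h, lysed, and protein content determined. Lysates separated on 10% SDS-PAGE and transferred to nitrocellulose. Membranes probed with monoclonal primary antibodies, then HRP-conjugated secondary antibodies, with ECL detection.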

[9] = Cell cycle arrest in human Bel7402 cells assessed as accumulation at G1 phase at 1 uM after 24 hrs by propidium iodide staining based flow cytometry (reference value: 43.13%); type: functional; conditions: Bel-7402
[10] = Cell cycle arrest in human Bel7402 cells assessed as accumulation at G1 phase at 2 uM after 24 hrs by propidium iodide staining based flow cytometry (reference value: 43.13%); type: functional; conditions: Bel-7402
[11] = test system: Bel-7402; test: Induction of apoptosis in human Bel7402 cells assessed as early apoptotic cells at 3 uM after 72 hrs by Annexin V-FITC/propidium iodide staining based flow cytometry (reference value: 6.66%); type: functional
[12] = Cell cycle arrest in human Bel7402 cells assessed as accumulation at G2 phase at 3 uM after 24 hrs by propidium iodide staining based flow cytometry (reference value: 23.17%); type: functional; conditions: Bel-7402
[13] = test system: Bel-7402; test: Induction of apoptosis in human Bel7402 cells assessed as live cells at 3 uM after 72 hrs by Annexin V-FITC/propidium iodide staining based flow cytometry (reference value: 88.31%); type: functional
[14] = test system: Bel-7402; test: Induction of mitochondrial membrane depolarization in human Bel7402 cells at 2 uM after 72 hrs by JC-1 staining based flow cytometry (reference value: 4.26%); type: functional
[15] = test system: Bel-7402; test: Induction of apoptosis in human Bel7402 cells assessed as late apoptotic cells at 3 uM after 72 hrs by Annexin V-FITC/propidium iodide staining based flow cytometry (reference value: 2.55%); type: functional
[16] = test system: Bel-7402; test: Induction of apoptosis in human Bel7402 cells assessed as increase in caspase-3 expression at 1 to 3 uM after 72 hrs by Western blot analysis; type: functional, cell-based; summary of the method: as §3
[17] = Cell cycle arrest in human Bel7402 cells assessed as accumulation at S phase at 2 uM after 24 hrs by propidium iodide staining based flow cytometry (reference value: 33.7%); type: functional; conditions: Bel-7402
[18] = Cell cycle arrest in human Bel7402 cells assessed as accumulation at G2 phase at 1 uM after 24 hrs by propidium iodide staining based flow cytometry (reference value: 23.17%); type: functional; conditions: Bel-7402
[19] = Cell cycle arrest in human Bel7402 cells assessed as accumulation at S phase at 1 uM after 24 hrs by propidium iodide staining based flow cytometry (reference value: 33.7%); type: functional; conditions: Bel-7402
[20] = test system: Bel-7402; test: Induction of apoptosis in human Bel7402 cells after 72 hrs by Annexin V-FITC/propidium iodide staining based flow cytometry; type: functional, cell-based
[21] = test system: Bel-7402; test: Induction of apoptosis in human Bel7402 cells assessed as necrotic cells at 3 uM after 72 hrs by Annexin V-FITC/propidium iodide staining based flow cytometry (reference value: 2.48%); type: functional
[22] = test system: Bel-7402; test: Induction of apoptosis in human Bel7402 cells assessed as live cells at 2 uM after 72 hrs by Annexin V-FITC/propidium iodide staining based flow cytometry (reference value: 88.31%); type: functional
[23] = test system: Bel-7402; test: Induction of apoptosis in human Bel7402 cells assessed as necrotic cells at 1 uM after 72 hrs by Annexin V-FITC/propidium iodide staining based flow cytometry (reference value: 2.48%); type: functional
[24] = Cell cycle arrest in human Bel7402 cells assessed as accumulation at G1 phase at 3 uM after 24 hrs by propidium iodide staining based flow cytometry (reference value: 43.13%); type: functional; conditions: Bel-7402
[25] = test system: Bel-7402; test: Induction of apoptosis in human Bel7402 cells assessed as live cells at 1 uM after 72 hrs by Annexin V-FITC/propidium iodide staining based flow cytometry (reference value: 88.31%); type: functional
[26] = test system: Bel-7402; test: Induction of apoptosis in human Bel7402 cells assessed as increase in caspase-8 expression at 1 to 3 uM after 72 hrs by Western blot analysis; type: functional, cell-based; summary of the method: as §3
[27] = test system: Bel-7402; test: Induction of apoptosis in human Bel7402 cells assessed as early apoptotic cells at 1 uM after 72 hrs by Annexin V-FITC/propidium iodide staining based flow cytometry (reference value: 6.66%); type: functional
[28] = test system: Bel-7402; test: Induction of mitochondrial membrane depolarization in human Bel7402 cells at 1 uM after 72 hrs by JC-1 staining based flow cytometry (reference value: 4.26%); type: functional
[29] = test system: Bel-7402; test: Induction of apoptosis in human Bel7402 cells assessed as late apoptotic cells at 2 uM after 72 hrs by Annexin V-FITC/propidium iodide staining based flow cytometry (reference value: 2.55%); type: functional
[30] = test system: Bel-7402; test: Induction of apoptosis in human Bel7402 cells assessed as increase in cytochrome-C level at 1 to 3 uM after 72 hrs by Western blot analysis; type: functional, cell-based; summary of the method: as §3
[31] = test system: Bel-7402; test: Induction of apoptosis in human Bel7402 cells assessed as increase in caspase-9 expression at 1 to 3 uM after 72 hrs by Western blot analysis; type: functional, cell-based; summary of the method: as §3
[32] = Induction of apoptosis in human Bel7402 cells assessed as upregulation of Bax expression at 1 to 3 uM after 72 hrs by Western blot analysis; type: functional, cell-based; conditions: Bel-7402; summary of the method: as §3
[33] = test system: Bel-7402; test: Induction of apoptosis in human Bel7402 cells assessed as late apoptotic cells at 1 uM after 72 hrs by Annexin V-FITC/propidium iodide staining based flow cytometry (reference value: 2.55%); type: functional
[34] = test system: Bel-7402; test: Induction of apoptosis in human Bel7402 cells assessed as necrotic cells at 2 uM after 72 hrs by Annexin V-FITC/propidium iodide staining based flow cytometry (reference value: 2.48%); type: functional
[35] = test system: Bel-7402; test: Induction of apoptosis in human Bel7402 cells assessed as down regulation of Bcl-2 expression at 1 to 3 uM after 72 hrs by Western blot analysis; type: functional, cell-based; summary of the method: as §3
[36] = Cell cycle arrest in human Bel7402 cells assessed as accumulation at S phase at 3 uM after 24 hrs by propidium iodide staining based flow cytometry (reference value: 33.7%); type: functional; conditions: Bel-7402
[37] = Cell cycle arrest in human Bel7402 cells assessed as accumulation at G2 phase at 2 uM after 24 hrs by propidium iodide staining based flow cytometry (reference value: 23.17%); type: functional; conditions: Bel-7402
[38] = test system: Bel-7402; test: Induction of mitochondrial membrane depolarization in human Bel7402 cells after 72 hrs by JC-1 staining based flow cytometry; type: functional, cell-based
[39] = test system: Bel-7402; test: Induction of apoptosis in human Bel7402 cells assessed as early apoptotic cells at 2 uM after 72 hrs by Annexin V-FITC/propidium iodide staining based flow cytometry (reference value: 6.66%); type: functional
[40] = test system: Bel-7402; test: Induction of mitochondrial membrane depolarization in human Bel7402 cells at 3 uM after 72 hrs by JC-1 staining based flow cytometry (reference value: 4.26%); type: functional

Molecule `CN1c2ccccc2C(=O)N2CCc3c(n(CCCOc4no[n+]([O-])c4S(=O)(=O)c4ccccc4)c4ccccc34)C21` (configuration not stated) has an IC50 [1] of 6.21 µM, an IC50 [2] of 0.08 µM and an Activity [3] of 83.6 µM. For the same molecule, the IC50 [4] was 2.35 µM, the Activity [5] was 16.4 µM and the Activity [6] was 83.1 µM. The IC50 [7] was 5.85 µM.

In the case of `CN1c2ccccc2C(=O)N2CCc3c(n(CCCCCCOc4no[n+]([O-])c4S(=O)(=O)c4ccccc4)c4ccccc34)C21` (configuration not stated), the Activity [8] is reported as “Active”, the Activity [9] is reported as 44.9% and the Activity [10] is reported as 42.6%. It also gave an Activity [11] of 24.37%, an Activity [12] of 5.9% and an Activity [13] of 40.74%. The Activity [14] was 26.57%, the IC50 [1] was 2.1 µM and the Activity [15] was 28.2%. For the same molecule, the Activity [16] was “Active”, the Activity [17] was 47.3% and the Activity [18] was 15.7%. The Activity [19] was 39.3%, the Activity [20] was “Dose-dependent effect” and the IC50 [2] was 0.07 µM. For the same molecule, the Activity [21] was 6.69%, the Activity [22] was 58.88% and the Activity [23] was 2.73%. For the same molecule, the Activity [24] was 42.6%, the Activity [3] was 87.3 µM and the Activity [25] was 77.63%. For the same molecule, the Activity [26] was “Active”, the Activity [27] was 15.92% and the Activity [28] was 13.5%. It also gave an IC50 [4] of over 100 µM, an Activity [5] of 26 µM and an Activity [29] of 15.4%. For the same molecule, the Activity [30] was “Active”, the Activity [31] was “Active” and the Activity [6] was 82.2 µM. The Activity [32] was “Active”, the IC50 [7] was 2.31 µM and the Activity [33] was 3.71%. For the same molecule, the Activity [34] was 4.74%, the Activity [35] was “Active” and the Activity [36] was 51.5%. For the same molecule, the Activity [37] was 10%, the Activity [38] was “Dose-dependent effect” and the Activity [39] was 20.98%. It also gave an Activity [40] of 44.37%.

For `CN1c2ccccc2C(=O)N2CCc3c(n(CCOC(=O)CCC(=O)OCCOc4no[n+]([O-])c4S(=O)(=O)c4ccccc4)c4ccccc34)C21` (configuration not stated), the IC50 [1] was 1.54 µM, the IC50 [2] was 0.02 µM and the Activity [3] was 93.5 µM. The IC50 [4] was 17.1 µM, the Activity [5] was 6.59 µM and the Activity [6] was 88.7 µM. For the same molecule, the IC50 [7] was 3.04 µM.

Work on `COC(=O)CCC(=O)OCCOc1no[n+]([O-])c1S(=O)(=O)c1ccccc1` yielded an IC50 [1] of 27.9 µM, an IC50 [2] of 21.4 µM and an IC50 [4] of 43.3 µM. The IC50 [7] was 24.7 µM.

Molecule `O=C(O)CCC(=O)OCCOc1no[n+]([O-])c1S(=O)(=O)c1ccccc1` has an IC50 [1] of 21.4 µM, an IC50 [2] of 18 µM and an IC50 [4] of 38.7 µM. The IC50 [7] was 27.9 µM.
